From ChEMBL document CHEMBL1926538, “3,5-Disubstituted-thiazolidine-2,4-dione analogs as anticancer agents: design, synthesis and biological characterization” (Eur J Med Chem, 2012) come the findings set out here.

Test [1] relates to U-937. In words: Cell cycle arrest in human U937 cells assessed as accumulation at S-phase after 24 hrs by propidium iodide staining-based flow cytometric analysis. Format: functional. A digest of the protocol: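 Cells cultured in RPMI 1640 with 10% FBS and treated 24 h at the indicated concentrations. Stained with propidium iodide for 4 h at 4 °C in the dark. Flow cytometry gave the percentage of cells in G₀/G₁, S, G₂/M and sub-G₁ phases.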
In general terms: Flow cytometry measures light scatter and fluorescence of single cells or particles in a stream.

Test [2] in a line: Inhibition of P70S6K at 10 uM.
Test [3] has as its system U-937. Description: Induction of apoptosis in human U937 cells assessed as viable cells at 10 uM after 3 hrs by annexinV-propidium iodide staining-based flow cytometric analysis (reference value: 86.3%). Format: functional. Particulars: U-937, 3 h, read-out: Activity.

Molecules are shown by their SMILES.

For orientation: inhibition means how much of the control response was suppressed. Low values mean a weak effect, high ones a strong effect. With `NCCN1C(=O)S/C(=C\CCC2CCCCC2)C1=O`, in test [1], the Activity entry is “Dose-dependent effect”. The compound further displayed an inhibition in test [2] of 5%. For the same compound, the viability at 10 µM in test [3] stood at 62.8%.
